Common to all, as to type: functional
In test [1] the test system is Listeria monocytogenes. The experiment in a line: Antimicrobial activity against Listeria monocytogenes ATCC 19111 assessed as growth inhibition rate at 4 mg/l after 72 hr by spectrophotometry. The conditions noted are these: ATCC 19111, 72 h, read-out: GI. The procedure, abridged:
(§1)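 L. monocytogenes was grown at 30 °C in tryptic soy broth, subcultured for 18 h, and exposed to pure volatile compounds (>95% purity). Growth was followed by Bioscreen C optical density every 24 h for 72 h against a 10% Tween 80 control.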

The subject of test [2] is Vibrio parahaemolyticus. Briefly: Antimicrobial activity against Vibrio parahaemolyticus ATCC 33844 assessed as growth inhibition rate at 4 mg/l after 72 hr by spectrophotometry. To be noted: ATCC 33844, 72 h, read-out: GI.
For test [3], the system named is Salmonella typhimurium. The experiment in a line: Antimicrobial activity against Salmonella enterica subsp. enterica serovar Typhimurium ATCC 14028 assessed as growth inhibition rate at 4 mg/l after 72 hr by spectrophotometry. The conditions noted are these: ATCC 14028, 72 h, read-out: GI. The procedure, abridged:
(§2)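 Salmonella Typhimurium ATCC 14028 grown in nutrient broth at 30 °C, precultured 24 h, then subcultured 1:100 for 18 h before testing. Single volatile compounds (>95% pure) were added. OD was read every 24 h over 72 h in a Bioscreen C, with 10% Tween 80 as the comparison control.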

The subject of test [4] is Escherichia coli. Briefly: Antimicrobial activity against Escherichia coli O157:H7 ATCC 43894 assessed as growth inhibition rate at 4 mg/l after 72 hr by spectrophotometry. The conditions noted are these: O157:H7 ATCC 43894, 72 h, read-out: GI.
In test [5] the test system is Staphylococcus aureus. Briefly: Antimicrobial activity against Staphylococcus aureus ATCC 25923 assessed as growth inhibition rate at 4 mg/l after 72 hr by spectrophotometry. The conditions noted are these: ATCC 25923, 72 h, read-out: GI.
For test [6], the system named is Bacillus cereus. The experiment in a line: Antimicrobial activity against Bacillus cereus ATCC 11778 assessed as growth inhibition rate at 4 mg/l after 72 hr by spectrophotometry. The conditions noted are these: ATCC 11778, 72 h, read-out: GI. The procedure, abridged:
(§3)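 Pure volatile compounds (purity >95%; one at 90%) were tested against B. cereus ATCC 11778. The strain was grown at 30 °C in nutrient broth for 24 h, then subcultured for 18 h. Optical density was read in a Bioscreen C every 24 h for 72 h, with 10% Tween 80 as the control.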

Test [7] relates to Listeria monocytogenes. The experiment in a line: Antimicrobial activity against Listeria monocytogenes ATCC 19111 assessed as growth inhibition rate at 3.8 mg/l after 72 hr by spectrophotometry. The conditions noted are these: ATCC 19111, 72 h, read-out: GI. Summed up:
as §1

Test [8] deals with Vibrio parahaemolyticus. Briefly: Antimicrobial activity against Vibrio parahaemolyticus ATCC 33844 assessed as growth inhibition rate at 3.8 mg/l after 72 hr by spectrophotometry. The conditions noted are these: ATCC 33844, 72 h, read-out: GI.
Test [9] has as its system Salmonella typhimurium. The experiment in a line: Antimicrobial activity against Salmonella enterica subsp. enterica serovar Typhimurium ATCC 14028 assessed as growth inhibition rate at 3.8 mg/l after 72 hr by spectrophotometry. To be noted: ATCC 14028, 72 h, read-out: GI. Summed up:
as §2

Test [10] relates to Escherichia coli. Briefly: Antimicrobial activity against Escherichia coli O157:H7 ATCC 43894 assessed as growth inhibition rate at 3.8 mg/l after 72 hr by spectrophotometry. The conditions noted are these: O157:H7 ATCC 43894, 72 h, read-out: GI.
For test [11], the system named is Staphylococcus aureus. The experiment in a line: Antimicrobial activity against Staphylococcus aureus ATCC 25923 assessed as growth inhibition rate at 3.8 mg/l after 72 hr by spectrophotometry. To be noted: ATCC 25923, 72 h, read-out: GI.
The test system of test [12] is Bacillus cereus. Briefly: Antimicrobial activity against Bacillus cereus ATCC 11778 assessed as growth inhibition rate at 3.8 mg/l after 72 hr by spectrophotometry. The conditions noted are these: ATCC 11778, 72 h, read-out: GI. Summed up: as §3

Regarding `CC1=CC[C@@H]2C3C(C(C)C)CCC2(C)[C@@H]13` (stereo partly drawn) [(-)-ALPHA-COPAENE], the inhibition of growth at 4 µg/mL with Listeria monocytogenes [1] was 0%; with Vibrio parahaemolyticus [2] it was 0%; in the test with Salmonella typhimurium [3], 0.1%; in the test on Escherichia coli [4] it was 0%; with Staphylococcus aureus [5], 5.7%; in the test with Bacillus cereus [6], 5.9%.
For `C=CC(C)(O)CCC=C(C)C` (configuration not stated) [LINALOOL], the inhibition of growth at 3.8 µg/mL in the test with Listeria monocytogenes [7] was determined as 0.6%; in the test on Vibrio parahaemolyticus [8], 0%; with Salmonella typhimurium [9], 8.2%; with Escherichia coli [10], 2.1%; in the test with Staphylococcus aureus [11], 2.6%; with Bacillus cereus [12] it was 8.6%.

The record behind these values is ChEMBL document CHEMBL3046951, “Volatile constituents from the leaves of Callicarpa japonica Thunb. and their antibacterial activities” (2004).
